HCV NS3 hel inh – inhibitors of Hepatitis C virus NS3 helicase; inhibition, % at 10.9 µM; AID 1800; NS3 helicase DNA unwinding, Cy5 molecular beacon fluorescence; hit rate 0.56% among 290,000;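 active = inhibition above the mean of all tested compounds plus 3 SD, set per campaign, cut at about 35% in these data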;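 also: 0% = DMSO wells and 100% = thioflavine S control wells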
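assay system = NS3 helicase fragment of HCV | buffer or medium = MOPS pH 6.5, MgCl2, DTT, Tween20, BSA | timing = 60 min unwinding reaction at 25 °C after ATP addition | signal = Cy5 beacon fluorescence read at start and 1 h | read-out basis = % inhibition of unwinding | control set = low DMSO, high thioflavine S at 110 µM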
ZTA DNA inh – ZTA (EBV) inhibition in EBNA-1 counter-screen. hit rate 0.15% among 320,000. ZTA-DNA binding, fluorescence polarization. AID 2234. inhibition, % at 11 µM; in the data active = inhibition above about 33%
Target sequence (P03206 whole entry, looked up): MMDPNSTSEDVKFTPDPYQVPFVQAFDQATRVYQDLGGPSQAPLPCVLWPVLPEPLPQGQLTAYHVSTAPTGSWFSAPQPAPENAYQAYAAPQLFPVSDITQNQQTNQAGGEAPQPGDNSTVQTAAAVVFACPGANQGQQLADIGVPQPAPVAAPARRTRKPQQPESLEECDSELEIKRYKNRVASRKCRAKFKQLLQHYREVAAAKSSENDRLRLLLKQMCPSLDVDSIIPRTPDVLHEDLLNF
EBNA-1 inhibitor – blocks EBNA-1 binding to DNA | hit rate 0.34% among 300,000 | EBNA-1 DNA binding, fluorescence polarization | inhibition, % at 14.8 µM; in the data active = inhibition above about 28%
core dimer inh – blocks dimerization of HCV core protein; TR-FRET GST/Flag-core106 dimerization, 1536-well; inhibition, % at 5 µM; hit rate 0.33% among 300,000;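 active = inhibition above the mean of all tested compounds plus 3 SD, set per screening campaign, cut at about 45% in these data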
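Material: Tagged HCV core106 pair (GST and Flag) | Amount: GST-core106 13.5 nM, Flag-core106 17 nM | Medium: KF-containing HEPES buffer, pH 7.45, DTT, CHAPS, BSA | Reagent: Eu donor and XL665 acceptor anti-tag antibodies | Schedule: 4 h at 22.5 °C | Technique: Time-resolved FRET, ex 340 nm, em 617 and 671 nm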
EBNA-1 inh conf – EBNA-1 (EBV) inhibition, confirmation; inhibition, % at 14.8 µM; shares compounds with EBNA-1 inhibitor; hit rate 35% among 830; AID 2292; Recombinant EBNA-1 DBD, Cy5-DNA fluorescence polarization;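 active = mean inhibition across replicates above a set limit taken from the earlier primary screen, cut at about 28% in these data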;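 also: plate controls were EBNA-1 protein with DMSO for no effect and wells lacking EBNA-1 for full effect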
ZTA DNA inh trip – counter-screen for EBNA-1 inhibitors: Epstein-Barr virus ZTA inhibitors, triplicate; shares compounds with EBNA-1 inhibitor; Zta-ZRE DNA binding, Cy5 fluorescence polarization; inhibition, % at 11.1 µM; 830 tested, under 10 active;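 active = mean inhibition over triplicates above a set limit taken from the primary EBNA-1 screen, cut at about 37% in these data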;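 also: purified full length Zta protein with Cy5 labeled ZRE DNA probe; 0% = Zta with DMSO and 100% = wells lacking Zta protein; inhibitors lower polarization by freeing the labeled DNA probe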
Numbers without * were called inactive; . = no result given. Rows were chosen to be rich in hits. Some 1.2% of all compounds tested hit in one or more screens of this group.

SMILES	HCV NS3 hel inh	ZTA DNA inh	EBNA-1 inhibitor	core dimer inh	EBNA-1 inh conf	ZTA DNA inh trip
Cc1ccc(S(=O)(=O)NN2C(=O)/C(=C/c3cccs3)SC2=S)cc1	17	15	0	6	.	.
Cc1ccc(Nc2nc(Oc3ccc(OCc4ccccc4)nn3)nc(N3CCOCC3)n2)cc1	5	-6	32*	22	3	-5
Cc1cccc(NC(=O)CN2CCN(C(=O)c3c(C)nn(Cc4ccccc4)c3C)CC2)c1C	.	-5	.	.	.	.
Brc1ccc2c(c1)CN1CCCC1=N2	6	0	1	-1	.	.
O=C1[C@H]2[C@@H](c3ccc(F)cc3)N3C(=O)N(c4cccc(F)c4)C(=O)[C@@]3(Cc3ccccc3)[C@H]2C(=O)N1C1CCCCC1	.	6	81*	8	9	-15
CC(=O)Nc1ccc(S(=O)(=O)Nc2ccc(S(=O)(=O)Nc3ncccn3)cc2)cc1	5	8	82*	-8	7	8
COc1ccc(C(=O)Nc2ccc3c(c2)C(=O)NC3=O)cc1	-4	10	33*	-9	26	5
O=C(Nc1ccc(NC(=O)c2ccccc2O)cc1)Nc1ccc(F)cc1F	-11	-8	38*	0	10	-9
COCc1ccc(C(=O)NC2CCCN(Cc3ccccc3F)C2)o1 (stereo not drawn)	1	5	2	0	.	.
COc1ccc(/C(C)=N\Nc2nc(-c3ccccc3)cc(=O)[nH]2)cc1	-2	8	42*	-3	20	5
O=C(Nc1nnc(-c2ccco2)s1)C1CCCCC1	-2	4	7	2	.	.
O=C(Cn1nc(C(=O)O)c2ccccc2c1=O)Nc1nc(-c2ccccc2)cs1	-3	-2	32*	8	30*	1
COC(=O)CN1C(=O)[C@H]2[C@@H](c3ccc(C)o3)N3C(=O)CN(CC4CC4)C(=O)[C@@]3(Cc3ccccc3)[C@H]2C1=O	22	0	-7	-8	.	.
Cc1ccc(N2C(=O)CC(N(CCc3ccccc3)C(=S)Nc3ccc(N(C)C)cc3)C2=O)cc1 (stereo not drawn)	-6	10	57*	9	18	-3
O=C(Nc1ccc(N2CCOCC2)c2nonc12)C1CCCC1	-1	8	17	20	.	.
O=S(=O)(Nc1cc(Sc2cccc3cccnc23)c(O)c2ccccc12)c1ccc(F)cc1	-3	17	33*	-3	10	3
CCOC(=O)N1CCN(S(=O)(=O)c2ccc(F)c(C(=O)Nc3cccc(Cl)c3C)c2)CC1	-12	-8	81*	5	12	-2
O=C(Nc1ccccc1N1CCOCC1)c1cc(=O)[nH]c2ccccc12	.	7	.	.	.	.
CC(=O)Nc1ccc(NC(=O)c2cc(=O)c3cc(C)c(C)cc3o2)cc1	1	0	73*	1	35*	2
Cc1ccc(/C=C2\SC(=S)N(NS(=O)(=O)c3ccc(C)cc3)C2=O)cc1	29	14	10	12	.	.
CCCC(=O)Nc1ccc2nc(SCC(=O)Nc3ccc(N4CCOCC4)c(Cl)c3)sc2c1	-18	16	67*	4	71*	4
O=c1[nH]cc(S(=O)(=O)N2CCN(c3cccc(C(F)(F)F)c3)CC2)c(=O)[nH]1	.	-7	31*	-9	-5	4
CCCOc1ccc(NC(=O)C2CC(=O)N3CCCN=C3S2)cc1 (stereo not drawn)	1	-5	5	7	.	.
CCC(=O)N1CCN(c2ccccc2NC(=O)COc2ccc(C(C)C)cc2)CC1	-1	13	73*	10	3	2
Cc1ccc(C(=O)NC(=S)Nc2ccc3[nH]c(=O)[nH]c3c2)cc1	1	33	43*	-2	34*	12
SMILES	HCV NS3 hel inh	ZTA DNA inh	EBNA-1 inhibitor	core dimer inh	EBNA-1 inh conf	ZTA DNA inh trip
CC(C)CN(C(=O)COC(=O)c1ccc2ccccc2n1)C1CCS(=O)(=O)C1 (stereo not drawn)	5	1	-9	2	.	.
COc1ccc(/C=C2\C(=O)N(c3nc(-c4ccc(Br)cc4)cs3)N=C2c2ccccc2)cc1	23	.	.	.	.	.
CCOC(=O)c1sc2nc3c(SCC(=O)O)cc(C(=O)c4ccccc4O)cn3c(=O)c2c1C	23	-7	8	-302	.	.
COc1cccc(NC(=O)C2CCCN(S(=O)(=O)c3ccc(-n4cnnn4)cc3)C2)c1 (stereo not drawn)	-14	-14	55*	6	24	3
Cc1ccccc1NC(=O)Cc1nc(COC(=O)c2cc(Cl)ccc2O)cs1	-13	-7	33*	-1	10	5
COc1ccc(NC(=O)c2cc(-c3cc(Cl)ccc3O)n[nH]2)c(OC)c1	-4	23	33*	11	19	3
CCOc1ccc(NC(=O)c2cc3cc4ccc(OC)cc4nc3o2)cc1	6	3	29*	15	45*	5
COc1ccc(-n2nc(C(=O)Nc3ccc4c(c3)OCO4)c3ccccc3c2=O)c(OC)c1	-6	-15	29*	15	35*	-8
O=C1/C(=C\c2ccc(O)cc2)SC(=S)N1Cc1ccccc1	-8	-3	-13	-7	.	.
NC(=O)c1ccccc1NC(=O)c1cccc(C(=O)Nc2ccccc2C(N)=O)n1	.	11	35*	18	36*	4
CC1CCC(NC(=O)COC(=O)C2=NN(c3ccccc3)C(=O)CC2)CC1 (stereo not drawn)	.	-2	.	.	.	.
O=C(CSCc1ccc(Cl)cc1)N/N=C/c1ccc(OCC(=O)Nc2ccccc2)cc1	-1	8	52*	11	29*	1
COCCNC(=O)c1cc2cc3ccc(OC)cc3nc2o1	18	-11	-23	-1	.	.
O=C(c1cc(-c2ccccc2Cl)nc2ccccc12)N1CCC1	.	-14	-7	-4	.	.
COC(=O)/C=C1\SC(=Nc2ccccc2)NC1=O	0	-6	-8	4	.	.
Cc1ccc(NC(=O)CN2C(=O)N/C(=C/c3cccn3-c3ccc(C(=O)O)cc3)C2=O)cc1	33	23	37*	-35	16	40*
Cc1c(CC(=O)N[C@@H](CCCNC(N)=O)C(=O)O)c(=O)oc2cc3oc4c(c3cc12)CCCC4	22	-12	2	-2	.	.
COc1ccc(C)cc1NC(=S)N1CC(C)OC(C)C1 (stereo not drawn)	1	7	12	-1	.	.
COc1ccc(Nc2nc(NCc3ccco3)nc(N)c2[N+](=O)[O-])cc1	-8	17	39*	9	12	1
COc1ccc(NC(=O)c2ccc(C(=O)Nc3ccc(OC)cc3OC)cc2)c(OC)c1	3	-7	56*	-13	51*	10
CCCc1cc2c(cc1NC(=O)c1ccc(Br)cc1)OCO2	-7	-3	33*	6	0	-8
O=C(CCCCCn1c(=S)[nH]c2cc3c(cc2c1=O)OCO3)N1CCN(C(=O)c2ccco2)CC1	-1	14	14	8	.	.
